Measurements from different studies.
Lines come from different studies, so protocols differ.

SMILES | tested on | assay | test system | setting | endpoint | value
N#C[C@@]1(c2ccc3c(N)ncnn23)O[C@H](COC(=O)c2ccccc2)[C@@H](O)[C@H]1O | HEp-2 | cell growth or viability, CCK-8 |  | 5 days | CC50 | 79.2 µM
CC(C)(N)COCC(=O)N1CCC[C@H](C(=O)NCc2nc(-c3ccc(C(F)(F)F)cc3)cs2)C1 |  | metabolic stability | male Sprague-Dawley rat, liver microsomes | 0.5 µM | scaled CLint | 22 mL/min/kg
CC(C)[C@@H](N)C(=O)OC[C@H]1O[C@@](C#N)(c2ccc3c(N)ncnn23)[C@H](O)[C@@H]1O | HEp-2 | cell growth or viability, CCK-8 |  | 5 days | CC50 | > 100 µM
C[C@]1(O)CCCN(c2nc(Nc3ccc(S(=O)(=O)N[C@@H]4CCN(CC5CCN(c6ccc(C7CCC(=O)NC7=O)cc6F)CC5)C[C@H]4F)cc3F)ncc2C(F)(F)F)C1 (stereo partly shown) |  | metabolic stability | human, liver microsomes | 1 µM | scaled CLint | 22 mL/min/kg
COCC(=O)N1CCC[C@H](C(=O)NCc2nc(-c3ccc(C#N)cc3)cs2)C1 |  | metabolic stability | human, hepatocytes | 0.5 µM | scaled CLint | 46 mL/min/kg
CCc1cc(=O)oc2cc(OC(CC)C(=O)c3ccccc3)ccc12 (stereo not shown) | TZM-bl | cell growth or viability, resazurin |  |  | CC50 | > 12.5 µM
Nc1ccn([C@@H]2O[C@H](CO)[C@@H](O)C2(F)F)c(=O)n1 | MCF7 | cell growth or viability, MTT |  | 0.625 µg/mL, 48 h | viability | 68.6%
CC[C@H](C)[C@H](N)C(=O)OC[C@H]1O[C@@](C#N)(c2ccc3c(N)ncnn23)[C@H](O)[C@@H]1O | HEp-2 | cell growth or viability, CCK-8 |  | 5 days | CC50 | > 100 µM
CCOCC(=O)N1CCC[C@H](C(=O)NCc2nc(-c3ccc(C)nc3)cs2)C1 |  | metabolic stability | male Sprague-Dawley rat, liver microsomes | 0.5 µM | scaled CLint | 33 mL/min/kg
COc1ccc2c(c1)CN(C(=O)CCN1CCC(Cc3ccccc3)CC1)CC[S@@+]2[O-] |  |  | male human, plasma | intravenous, 0.05 mg/kg, healthy volunteers | clearance | 203 mL/min
Cc1cc(S(=O)(=O)N[C@H]2CC[C@H](CN3CCN(c4ccc(C5CCC(=O)NC5=O)c(Cl)c4)CC3)CC2)ccc1Nc1ncc(C(F)(F)F)c(N2CCC[C@](C)(O)C2)n1 (stereo partly shown) |  | metabolic stability | human, liver microsomes | 1 µM | scaled CLint | 20 mL/min/kg
CC(C)C(=O)OC[C@H]1O[C@@](C#N)(c2ccc3c(N)ncnn23)[C@H](O)[C@@H]1O | HEp-2 | cell growth or viability, CCK-8 |  | 5 days | CC50 | 81.6 µM
Cc1ncsc1-c1ccc(CNC(=O)[C@@H]2C[C@@H](O)CN2C(=O)[C@@H](NC(=O)COCCOCCn2cc(COc3ccc(-c4nc5cc(-c6ccccc6)ccn5c4Nc4ccc(C(=O)O)cc4)cc3)nn2)C(C)(C)C)cc1 | MCF7 | cell growth or viability |  | 72 h | CC50 | 74 µM
